# Hits are enriched below; roughly 1.5% of the tested compounds scored in any of these assays.
# Myeloid diff MLP: induction of myeloid progenitor differentiation, primary screen, cell-based, flow cytometry, MLPCN library; ER-HoxA9 myeloid progenitors, lysozyme-GFP differentiation; calls only at 10 µM; 360,000 tested, 1% active; AID 624256, 2012;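 active means normalized GFP-positive differentiation at or above the plate's own cutoff, the solvent-only control mean plus 3 SD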;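 further: cells exposed to compound for four days before flow analysis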
# SENP1 inh: human SENP1 catalytic domain inhibitors, primary screen, biochemical, FRET, uHTS; Sentrin-specific protease 1 (Homo sapiens), Q9P0U3; recombinant SENP1 catalytic domain, CyPet-SUMO1-YPet FRET cleavage; inhibition, % at 10 µM; 360,000 tested, 0.21% active; AID 624204, 2012;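 active means inhibition at least 30% at 10 µM, raw YFP signal under a set limit, fluorescence ratio 0.5 to 1.5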
# Target sequence (Q9P0U3 419-644 limits assumed): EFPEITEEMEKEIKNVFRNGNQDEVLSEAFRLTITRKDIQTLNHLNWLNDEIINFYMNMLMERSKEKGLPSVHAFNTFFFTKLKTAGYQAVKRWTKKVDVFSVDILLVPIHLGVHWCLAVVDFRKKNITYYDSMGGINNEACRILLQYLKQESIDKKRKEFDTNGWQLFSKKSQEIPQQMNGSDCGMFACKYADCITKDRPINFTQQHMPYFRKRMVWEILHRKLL
#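 System: Recombinant human SENP1 catalytic domain, His6-tagged | Incubation: Enzyme reaction for 50 min at room temperature, dark | Medium: Tris pH 8 with BME, BSA, NP40 and catalase | Also added: 25 nM SUMO1 FRET substrate | Compound: 10 µM single point, 0.5% DMSO | Measured by: FRET fluorescence in CFP and YFP emission channels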
# Platelet DG rel: inhibitors of platelet dense granule secretion, primary screen, cell-based, MLPCN, human platelets. 300,000 tested, 0.22% active. inhibition, %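 (compounds screened at 7.5 µM in platelet-rich plasma)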. human platelet-rich plasma, SFLLRN dense granule ATP release, luminescence;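 active means mean replicate score, as percent of positive control, at or above 50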
# VLA-4 inh: inhibition in human VLA-4 binding assay, primary screen, VLA-4 allosteric modulator project, MLPCN library, flow cytometry, VLA-4 expressing cells. Integrin alpha-4 (Homo sapiens), P13612. ligand binding flow cytometry. inhibition, % (about 7 µM as worked out from the volumes in the protocol). 330,000 tested, 0.2% active; in the data active means inhibition above about 50%
# Hits are given with their value; 0 = inactive; ? = inconclusive; - = no result shown; + = active, no number.
SMILES,Myeloid diff MLP,SENP1 inh,Platelet DG rel,VLA-4 inh
Cc1sc(NC(=O)c2ccco2)c(C(c2cccnc2)N2CCN(c3ccc(F)cc3)CC2)c1C (stereo not given),+,0,0,0
Cc1ccc2c(c1)NC(=O)C(CC(=O)NCCCN1CCN(c3cc(Cl)ccc3C)CC1)O2 (stereo not given),+,0,0,0
Cn1nccc1C(=O)N1CCCC(Nc2ccc(F)cc2)C1 (stereo not given),0,0,0,0
O=[N+]([O-])c1c(Nc2ccc(O)cc2)cc(Cl)c2nonc12,?,0,56,0
Cc1ccc(C(=O)CCC(=O)Nc2cc(C)ccn2)cc1,0,0,-,0
CCOc1ccc(Nc2nc(N)nc(CCl)n2)cc1,0,0,0,0
CCOC(=O)C1(CCOc2ccccc2)CCN(CC2CC2)CC1,0,0,0,0
Cc1ccc(S(=O)(=O)NCC(=O)Nc2cccnc2)cc1C,0,0,-,0
COc1ccc(-n2c(COc3ccc(C)cc3)nnc2SCC(N)=O)cc1,+,0,0,0
Cc1ccn2c(c1)nc(=O)c1cc(S(=O)(=O)N3CCOCC3)ccc12,0,0,0,0
CCN(CC)C(=O)C1CCCN(C(=O)c2oc3ccc(C)cc3c2C)C1 (stereo not given),0,0,0,0
Cc1ccc(NC(=O)CN(C)C(=O)c2cccc(-n3cccc3)c2)cc1,0,0,-,-
NC(=O)c1ccc(NC(=O)c2cccc(Oc3ccccc3)c2)cc1,0,0,0,0
Cc1ccccc1NC(=S)c1ccc2ccccc2n1,0,0,54.3,0
Nc1ccc(-n2cnc3cc([N+](=O)[O-])ccc32)cc1,+,0,0,0
CC(C)c1ccc(OCc2cccc(C(=O)N/N=C/c3cccnc3)c2)cc1,+,0,0,0
O=C(NCC1CCCO1)c1ccccc1-c1nc(-c2ccc(Cl)cc2)no1 (stereo not given),+,0,0,0
COc1cc(C(=O)NNC(=O)CCOc2ccccc2)cc(OC)c1OC,+,0,-,0
N#Cc1ccc[n+](CC(=O)c2ccc(Cl)cc2)c1,+,0,0,0
O=C(COC(=O)c1cccc2ccccc12)Nc1ncc(C(F)(F)F)cc1Cl,+,0,0,0
Cn1nc(-c2ccccn2)nc2c(=O)n(C)c(=O)nc1-2,?,33,148,0
O=C(c1ccc2c(c1)OCO2)N1CCCc2ccccc21,0,0,0,0
O=C(CCc1c[nH]c2ccccc12)NCCc1ccc(O)cc1,0,0,0,0
COC(=O)[C@H]1C[C@@]2(O)CN(S(=O)(=O)c3ccc(C)cc3)C[C@@]2(OC(=O)NCc2ccc(OC)c(OC)c2)C[C@H]1C(=O)OC,0,0,-,-
CC1(C(=O)NCc2ccc3c(c2)OCO3)CCN1C(=O)C1(c2ccc(Cl)cc2)CC1 (stereo not given),0,0,-,-
SMILES,Myeloid diff MLP,SENP1 inh,Platelet DG rel,VLA-4 inh
CSc1nsc(/C=C/Nc2ccc(F)cc2F)c1C#N,+,0,0,0
NC(Cc1ccccc1)c1csc(NC(=O)Nc2ccccc2Oc2ccccc2)n1 (stereo not given),+,0,-,-
Cc1nc2sc(-c3ccccc3)cc2c(=O)n1N,0,0,79.7,0
Clc1ccc2c(NCCNC3CCCCC3)ccnc2c1,+,0,-,-
Cc1cccc(NC(=O)c2ccc(NCCO)c([N+](=O)[O-])c2)n1,0,0,85.2,0
O=C(NC(Cc1ccccc1)C(=O)O)/C(=C/c1cccc([N+](=O)[O-])c1)NC(=O)c1ccco1 (stereo not given),0,0,0,0
CC(NC(=O)COC(=O)c1cc(NS(=O)(=O)c2ccc(Cl)c([N+](=O)[O-])c2)ccc1O)C1CC2CCC1C2 (stereo not given),0,0,0,0
COC(=O)c1cc(OC)c(OC)cc1NC(=O)C1CCC(=O)N1S(=O)(=O)c1ccc(C)cc1 (stereo not given),0,0,0,0
O=C(Nc1cccc(O)c1)c1noc2c1CCCCC2,-,0,64,0
O=C(CSc1nnc(-c2cccs2)n1C1CC1)NC1CCS(=O)(=O)C1 (stereo not given),0,0,-,0
CCC(O)(CC)C(=O)N/N=C/c1cc(Br)cc(Br)c1O,0,0,0,0
COc1ccc(N2C(=O)CSC2c2cccc(F)c2)cc1 (stereo not given),0,0,0,0
Oc1ccc(C[C@H]2CN([C@@H](Cc3ccccc3)CN3CCCC3CN3C(=S)NC[C@@H]3Cc3ccccc3)C(=S)N2CC2CCCCC2)cc1 (stereo not given in full),0,0,-,-
COc1ccc2c(c1)c(C)cc[n+]2Cc1ccccc1,+,0,0,0
O=C(NNC(=O)C1CC(=O)N(Cc2ccccc2)C1)c1ccc(Br)cc1 (stereo not given),0,0,0,0
COC(=O)C1CCN(C(=O)COC(=O)c2cc(-c3ccccc3)nc3ccc(OC)cc23)CC1,+,0,-,0
COc1ccc(OC)c(S(=O)(=O)NC(=O)C2(C)CCN2C(=O)Cc2ccc(Cl)cc2Cl)c1 (stereo not given),0,0,-,-
CCC(=O)OCc1c(C(F)(F)F)nn(C)c1Sc1ccc(F)cc1,+,0,0,0
O=C(NCc1ccc(OC(F)(F)F)cc1)c1cccc2c1C(=O)c1ccc(N3CCCCC3)cc1S2(=O)=O,0,0,-,0
CC(=O)Nc1ccc(OCC(O)Cn2c3ccccc3c3ccccc32)c(C)c1 (stereo not given),0,0,0,0
COc1cc2c(cc1OC)-c1nc3ccccc3c(=O)n1C(C)(C)C2,+,0,0,0
COc1cc(/C=C2\SC(=S)N(CCC(=O)Nc3ccc(O)cc3)C2=O)cc(OC)c1OC,0,0,0,0
COc1ccc(OC)c(/C=N/NC(=O)c2[nH]ncc2Br)c1,0,0,0,0
C=CCNC(=O)CSCc1ccc(Br)cc1,+,0,0,0
CN(C)CCNc1ncnc2c1sc1nc(-c3ccccc3)c3c(c12)CCCC3,+,0,0,0
SMILES,Myeloid diff MLP,SENP1 inh,Platelet DG rel,VLA-4 inh
Cc1ccc(NC(=S)NC2CCN(Cc3ccccc3)CC2)cc1C,+,0,0,0
CC(C)C(=O)N1CCN(c2ccccc2NC(=S)NC(=O)Cc2ccccc2)CC1,0,0,0,0
CCN1C(=O)/C(=C/c2cccs2)S/C1=N\S(=O)(=O)c1ccc(C)cc1,0,0,0,0
Cc1ccc(Cl)c(OCC(=O)Nc2ccccc2C(=O)NC2CC2)c1,0,0,53,0
COc1ccccc1Cc1c(-c2cccc(Br)c2)nc2ccc(Br)cn12,0,0,-,-
Cc1cc(C)c(C)c(S(=O)(=O)NCc2ccc(C(=O)N3CCN(C)CC3)cc2)c1C,0,0,0,0
CN1C(=O)C(N=Nc2ccccc2C(=O)O)N(C)C1=S (stereo not given),0,56,0,0
Cc1cccc(-c2noc(CNC(=O)c3ccoc3C)n2)c1,+,0,0,0
CCn1ccc(C(=O)Nc2ccsc2C(=O)OC)n1,0,0,0,0
COc1cc(NC(=O)c2ccc([N+](=O)[O-])o2)ccc1NC(=O)c1cccs1,+,0,0,0

# Source: PubChem (several laboratories)
